In ChEMBL document CHEMBL1131239, “Orally active benzamide antipsychotic agents with affinity for dopamine D2, serotonin 5-HT1A, and adrenergic alpha1 receptors” (J Med Chem, 1998):

Legend:
[1] = target: T1, Adrenergic receptor alpha-1 (Rattus norvegicus, UniProt P15823+P23944+P43140); assay: Binding affinity against Alpha-1 adrenergic receptor from rat cerebral cortex; type: tissue-based
T1 sequence (P15823 whole entry): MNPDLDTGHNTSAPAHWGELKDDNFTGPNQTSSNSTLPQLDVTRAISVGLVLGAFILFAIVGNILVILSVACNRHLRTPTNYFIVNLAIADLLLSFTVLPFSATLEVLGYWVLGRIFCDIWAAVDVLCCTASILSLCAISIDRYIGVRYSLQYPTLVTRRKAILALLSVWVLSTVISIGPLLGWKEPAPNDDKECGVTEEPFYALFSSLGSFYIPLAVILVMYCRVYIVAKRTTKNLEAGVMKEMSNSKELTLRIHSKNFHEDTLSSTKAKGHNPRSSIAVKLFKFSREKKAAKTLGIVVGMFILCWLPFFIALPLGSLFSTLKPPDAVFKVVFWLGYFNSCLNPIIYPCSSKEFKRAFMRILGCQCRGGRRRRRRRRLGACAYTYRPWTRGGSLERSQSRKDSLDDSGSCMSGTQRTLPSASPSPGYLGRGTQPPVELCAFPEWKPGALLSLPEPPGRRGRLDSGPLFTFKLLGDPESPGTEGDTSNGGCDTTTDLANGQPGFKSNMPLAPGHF
T1 sequence (P23944 whole entry): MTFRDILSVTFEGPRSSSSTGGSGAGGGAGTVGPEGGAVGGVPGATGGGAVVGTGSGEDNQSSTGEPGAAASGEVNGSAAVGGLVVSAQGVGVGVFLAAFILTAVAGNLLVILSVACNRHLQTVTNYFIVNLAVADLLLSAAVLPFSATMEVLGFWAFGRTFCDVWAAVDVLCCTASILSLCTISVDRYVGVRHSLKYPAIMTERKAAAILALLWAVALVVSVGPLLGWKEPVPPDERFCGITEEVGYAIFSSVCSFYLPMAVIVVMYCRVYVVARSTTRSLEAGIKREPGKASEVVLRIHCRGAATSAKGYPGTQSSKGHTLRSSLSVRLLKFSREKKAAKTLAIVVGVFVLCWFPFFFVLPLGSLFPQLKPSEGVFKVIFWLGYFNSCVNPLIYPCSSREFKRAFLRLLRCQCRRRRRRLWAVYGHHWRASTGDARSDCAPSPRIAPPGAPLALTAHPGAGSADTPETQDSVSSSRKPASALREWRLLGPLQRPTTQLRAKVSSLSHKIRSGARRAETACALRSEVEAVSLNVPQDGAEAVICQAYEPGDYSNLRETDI
T1 sequence (P43140 whole entry): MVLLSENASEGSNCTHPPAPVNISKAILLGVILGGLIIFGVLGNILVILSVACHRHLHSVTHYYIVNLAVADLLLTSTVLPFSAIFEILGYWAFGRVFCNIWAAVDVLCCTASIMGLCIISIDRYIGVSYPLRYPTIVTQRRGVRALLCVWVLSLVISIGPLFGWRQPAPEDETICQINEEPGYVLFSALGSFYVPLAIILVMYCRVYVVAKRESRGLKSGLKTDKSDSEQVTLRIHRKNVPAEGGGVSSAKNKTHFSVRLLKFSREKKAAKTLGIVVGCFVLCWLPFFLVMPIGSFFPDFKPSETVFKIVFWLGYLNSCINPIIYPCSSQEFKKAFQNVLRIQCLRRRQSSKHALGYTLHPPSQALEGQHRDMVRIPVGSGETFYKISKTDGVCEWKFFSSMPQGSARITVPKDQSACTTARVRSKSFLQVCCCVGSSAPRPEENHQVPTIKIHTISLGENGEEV

[2] = test system: Rattus norvegicus; assay: compound was tested for antipsychotic activity by conditioned avoidance response(CAR) assay in rats with a pretreatment period of 30 min upon intra peritoneal administration at a concentration of 5 mg/kg.; type: functional
How it was run: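 Rat conditioned avoidance test modified from Martin et al. Trained rats (N = 4) were run in 1-h sessions on two consecutive days. Fed animals had food and water until placed in the test chambers. Dosing was ip with 30 min pretreatment, and activity was expressed as percent inhibition at the stated dose.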

[3] = target: T2, 5-hydroxytryptamine receptor 1A (Rattus norvegicus, UniProt P19327); assay: Compound was evaluated for its binding affinity against 5-hydroxytryptamine 1A receptor from rat cerebral cortex; type: tissue-based
T2 sequence (P19327 whole entry): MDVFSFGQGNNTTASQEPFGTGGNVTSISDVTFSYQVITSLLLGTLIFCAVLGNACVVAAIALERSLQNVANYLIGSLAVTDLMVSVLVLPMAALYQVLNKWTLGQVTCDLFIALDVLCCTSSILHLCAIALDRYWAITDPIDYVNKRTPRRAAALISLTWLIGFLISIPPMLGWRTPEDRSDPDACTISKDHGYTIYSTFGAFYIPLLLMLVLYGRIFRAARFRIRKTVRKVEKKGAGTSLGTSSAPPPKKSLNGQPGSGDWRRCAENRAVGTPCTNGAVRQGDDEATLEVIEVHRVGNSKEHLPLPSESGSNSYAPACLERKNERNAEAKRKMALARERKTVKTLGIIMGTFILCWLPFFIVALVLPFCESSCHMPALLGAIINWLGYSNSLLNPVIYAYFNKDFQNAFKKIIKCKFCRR

[4] = test system: Rattus norvegicus; assay: (§1) compound was tested for antipsychotic activity by conditioned avoidance response(CAR) assay in rats with a pretreatment period of 30 min upon intra peritoneal administration at a concentration of 15 mg/kg.; type: functional
How it was run: (§2)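 Trained rats (N = 4) were run in 1-h sessions on two consecutive days, with the experimenter blind to drug and dose. Fed rats had food and water until placed in the test chambers. Fasted rats had no food overnight before the experiment.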

[5] = test system: Rattus norvegicus; assay: as §1; type: functional; remark: listed apart in the source
[6] = test system: Rattus norvegicus; assay: compound was tested for antipsychotic activity by conditioned avoidance response(CAR) assay in rats with a pretreatment period of 30 min upon intra peritoneal administration at a concentration of 1 mg/kg.; type: functional; how it was run: as §2
[7] = test system: Rattus norvegicus; assay: Percent catalepsy in male Spargue-Dawley rat at pretreatment time 60 mins and when administered ip at dose 50 mg/kg; type: functional; conditions: route intraperitoneal
How it was run: (§3)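 Catalepsy in rats, groups of five per drug treatment, scored blind to drug and dose. Each session included a saline or vehicle negative control and a haloperidol 2 mg/kg positive control. Deaths during the experiment were recorded in the catalepsy column as number dead out of five.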

[8] = test system: Rattus norvegicus; assay: Percent catalepsy in male Spargue-Dawley rat at pretreatment time 240 mins and when administered ip at dose 50 mg/kg; type: functional; conditions: route intraperitoneal; how it was run: as §3
[9] = test system: Rattus norvegicus; assay: compound was tested for antipsychotic activity by conditioned avoidance response(CAR) assay in rats with a pretreatment period of 60 min upon peroral administration at a concentration of 20 mg/kg.; type: functional; conditions: route oral
[10] = test system: Rattus norvegicus; assay: compound was tested for antipsychotic activity by conditioned avoidance response(CAR) assay in rats with a pretreatment period of 30 min upon peroral administration; type: functional; conditions: po; how it was run: as §2

| SMILES | Ki [1] [nM] | Ki [3] [nM] | inhibition in vivo at 5 mg/kg [2] [%] | inhibition in vivo at 15 mg/kg [4] [%] | inhibition in vivo at 15 mg/kg [5] [%] | inhibition in vivo at 1 mg/kg [6] [%] | Catalepsy [7] [%] | Catalepsy [8] [%] | inhibition in vivo at 20 mg/kg [9] [%] | ED50 [10] [mg/kg] |
| --- | --- | --- | --- | --- | --- | --- | --- | --- | --- | --- |
| CCCc1ccccc1N1CCN(Cc2cccc(C(=O)N3CCCCC3)c2)CC1 | 16 | 9.1 | – | – | -0.7 | – | – | – | – | – |
| O=C(c1cccc(CN2CCN(c3ccccc3Cl)CC2)c1)N1CCCCC1 | 16 | 8.2 | -67.9 | – | -68.6 | – | – | – | – | – |
| O=C(c1cccc(CN2CCN(c3ccccc3C(F)(F)F)CC2)c1)N1CCCCC1 | 3.3 | 0.8 | -5.5 | – | -59.7 | – | – | – | – | – |
| CC(C)Oc1ccccc1N1CCN(C(C)c2cccc(C(=O)N3CCCCC3)c2)CC1 (stereo not given) | 87 | > 1000 | – | -7.1 | – | – | – | – | – | – |
| CCCCN(CCCC)C(=O)c1cccc(CN2CCN(c3ccccc3OC(C)C)CC2)c1 | 3.3 | 0.8 | – | – | -5.6 | – | – | – | – | – |
| O=C(c1cccc(CN2CCN(c3cccc4ccccc34)CC2)c1)N1CCCCC1 | 57 | 1.8 | – | – | -18.8 | – | – | – | – | – |
| CC(C)Oc1ccccc1N1CCN(Cc2cccc(C(N)=O)c2)CC1 | 11.4 | 18 | -88.5 | – | – | -3 | – | – | -1.1 | – |
| CC(C)Oc1ccccc1N1CCN(Cc2cccc(C(=S)N3CCCCC3)c2)CC1 | 2.3 | 1.1 | -71.6 | – | – | – | – | – | – | – |
| CC(C)Oc1cc(F)ccc1N1CCN(Cc2cccc(C(=O)N3CCCCC3)c2)CC1 | 6 | 4.2 | -82.6 | – | – | -22.6 | 45.2 | 50 | – | – |
| CC(C)Oc1ccccc1C1(O)CCN(Cc2cccc(C(=O)N3CCCCC3)c2)CC1 | 110 | > 1000 | 0.9 | – | – | – | – | – | – | – |
| CC(C)Oc1ccccc1N1CCN(CCc2ccc(C(=O)N3CCCCC3)cc2)CC1 | 2.1 | 2.5 | – | -98.2 | – | -1.1 | – | – | – | – |
| CCN1CCCC1CNC(=O)c1cccc(CN2CCN(c3ccccc3OC(C)C)CC2)c1 (stereo not given) | 486 | 121 | -19.4 | – | -74.9 | – | – | – | – | – |
| O=C(c1cccc(CN2CCN(c3ccc(Cl)cc3)CC2)c1)N1CCCCC1 | 486 | 121 | – | – | -4.7 | – | – | – | – | – |
| CN1CCN(C2=Nc3cc(Cl)ccc3Nc3ccccc32)CC1 [CLOZAPINE] | – | – | – | – | – | – | – | – | – | 9.3 |

More lines, main results first:

| Ki [1] [nM] | Ki [3] [nM] | SMILES | inhibition in vivo at 5 mg/kg [2] [%] | inhibition in vivo at 15 mg/kg [4] [%] | inhibition in vivo at 15 mg/kg [5] [%] | inhibition in vivo at 1 mg/kg [6] [%] | Catalepsy [7] [%] | Catalepsy [8] [%] | inhibition in vivo at 20 mg/kg [9] [%] | ED50 [10] [mg/kg] |
| --- | --- | --- | --- | --- | --- | --- | --- | --- | --- | --- |
| 6.4 | 3.9 | CC(C)Oc1ccccc1N1CCN(Cc2cccc(C(=O)N3CCCCC3=O)c2)CC1 | -11.2 | -92.4 | – | – | – | – | – | – |
| 1.2 | 3.4 | CC(C)Oc1ccccc1N1CCN(Cc2cccc(C(=O)N3CCC3)c2)CC1 | – | – | -87 | – | – | – | – | – |
| 1.2 | 1.2 | CC(C)Oc1ccccc1N1CCN(Cc2cccc(C(=O)N(C)C3CCCCC3)c2)CC1 | -98.9 | – | – | -9.3 | 0 | 58.1 | – | – |
| > 1000 | – | COCCN1CCN(Cc2cccc(C(=O)N3CCCCCC3)c2)CC1 | – | – | – | – | – | – | – | – |
| 1.9 | 0.13 | CC(C)Oc1ccccc1N1CCN(Cc2cccc(C(=O)N3CCCCCCC3)c2)CC1 | -90.4 | – | – | -24.5 | 34.4 | 17.6 | -84.7 | – |
| 29 | 3.2 | CC(C)Oc1ccccc1N1CCN(Cc2cccc(C(=O)N3CCOCC3)c2)CC1 | -95.4 | – | – | -94.5 | – | – | -96.2 | – |
| 44 | 7.2 | O=C(c1cccc(CN2CCN(c3ccccc3)CC2)c1)N1CCCCC1 | -2.2 | – | -82.1 | – | – | – | – | – |
| > 1000 | – | O=C(c1cccc(CN2CCN(CCO)CC2)c1)N1CCCCCC1 | -2.1 | – | – | – | – | – | – | – |
| > 1000 | – | CN1CCN(Cc2cccc(C(=O)N3CCCCC3)c2)CC1 | – | – | 0.4 | – | – | – | – | – |
| 3.4 | 4.1 | CC(C)Oc1ccccc1N1CCN(Cc2cccc(C(=O)NC3CCCCC3)c2)CC1 | -17.6 | – | -86.2 | – | – | – | – | – |
| – | 12 | O=C(c1cccc(CN2CCN(c3ncccn3)CC2)c1)N1CCCCC1 | -17.9 | – | -6.8 | – | – | – | – | – |
| 11.4 | 1.2 | O=C(c1cccc(CN2CCN(c3cccc(Cl)c3)CC2)c1)N1CCCCC1 | -36.1 | – | – | – | 21.8 | 33.9 | -27.9 | – |
| 562 | 2.3 | O=C(c1cccc(CN2CCN(c3cccc(C(F)(F)F)c3)CC2)c1)N1CCCCC1 | -3.7 | – | -71.6 | – | – | – | – | – |
| 13 | 0.21 | O=C(c1cccc(CN2CCN(c3ccc4ccoc4c3)CC2)c1)N1CCCCC1 | -82.4 | – | – | – | – | – | – | – |
| 11 | 11 | CC(C)Oc1ccccc1N1CCN(Cc2cccc(C(=O)Nc3ccc(F)cc3)c2)CC1 | – | – | -2.5 | – | – | – | – | – |
| 284 | – | CC(C)Oc1ccccc1N1CCN(CCCCc2ccc(C(=O)N3CCCCC3)cc2)CC1 | – | -95.3 | – | – | – | – | – | – |
| 19 | 2.5 | N#Cc1ccccc1N1CCN(Cc2cccc(C(=O)N3CCCCC3)c2)CC1 | -73.9 | – | – | -5.3 | – | – | -5.4 | – |
| 27 | 16 | O=C(c1cccc(CN2CCN(c3ccccc3F)CC2)c1)N1CCCCC1 | – | – | -84.3 | – | – | – | – | – |
| > 1000 | 24 | O=C(c1cccc(CN2CCN(c3cccc([N+](=O)[O-])c3)CC2)c1)N1CCCCC1 | -1.3 | – | -77.7 | – | – | – | – | – |
